Tested on: MS2 coat protein
Assay: apparent Kd, MS2 coat protein; higher = weaker binding; RNA-MaP array
How it was run: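 Apparent Kd values come from the median of binding-curve fits to single clusters. To obtain them, designed RNAs transcribed on an Illumina sequencing chip from sequenced DNA templates were incubated at room temperature with fluorescently labeled MS2 coat protein at 1.5 nM to 3 μM, with or without input ligand, for 0.8–1.5 h at the lowest and 10–20 min at the highest concentrations. Designs measured on fewer than 10 clusters were excluded.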

[1] = designed as: OFF switch for flavin mononucleotide, no ligand
[2] = ligand present: flavin mononucleotide, designed as: OFF switch for flavin mononucleotide
[3] = designed as: ON switch for flavin mononucleotide, no ligand
[4] = ligand present: flavin mononucleotide, designed as: ON switch for flavin mononucleotide

Sequence	apparent Kd [1]	apparent Kd [2]	apparent Kd [3]	apparent Kd [4]	further results
GUACACAUGAGGAUCACCCAUGUACUGGUACGAGGACCGGUACGGCCGCCACUCGCCGAGAUUCAUAACACAUCAGAAAGCUCAC					apparent Kd (designed as: ON switch for tryptophan, no ligand): 17.6 nM; apparent Kd (ligand present: tryptophan, designed as: ON switch for tryptophan): 15.6 nM
GGGUCGCGUUCGGCCGCCACUUGGAAACAUGAGGAUCACCCAUGUCAUAUGGUGGGACAUGUUGUAAGGACCGGGAACCGUCCUA					apparent Kd (designed as: OFF switch for tryptophan, no ligand): 64.2 nM; apparent Kd (ligand present: tryptophan, designed as: OFF switch for tryptophan): 88.1 nM
AUGCACUCAGUCAGGAUAUGCAACUUAUAAUACAGGCAGAAGGGACAUGAGGAUCACCCAUGUGGCCGGUAAGA	9.13 nM	39.1 nM			
UUGAUCUGACGAGGAUAUAUCAUAACACCUUUGAUAGAAGGCGUGAUCGACAUGAGGAUCACCCAUGUGCGUGACUUUGGUAGU			11.6 nM	10.8 nM	
GACAGAAAGUCAGGAUAUGAACGGUCAUGACAUGAGGAUCACCCAUGUUUCUUGUGCACCCUGCGUCAGAAGGGACUAGUGAGG			19.3 nM	12.8 nM	
GCAAGAGAGCAGAAGGUUGAGGGCGUUCCCGUUUACAUGAGGAUCACCCAUGUUGCUAACAUGUCAAAGGAUAUGCCUAACGCU	70.8 nM	63.8 nM			
CUAAAACAUGAGGAUCACCCAUGUCAUUUAACUCAAGGAUAUAGAUCUGAGAGCUCAGCGCUAGAAGGUGAUUUUG			55.1 nM	40.3 nM	
UGGAAGUAAGGAUAUCCGCGCGCGGGUUUUGCGCACGCACUGGAGAAGGUACAUGAGGAUCACCCAUGUUCGUC	9.85 nM	9.59 nM			
GAAAUCAGAGAGAAGGGUUUACAUCCGACAUGAGGAUCACCCAUGUAGUAAAACUACGACAACUAACAGGAUAUCACUGGCACC			208 nM	176 nM	
UUUAGACGGCAGAAGGCGGGCUCGCGCGGUGUACAUGAGGAUCACCCAUGUGUUUGCCAUCUACCCGAGGAUAUGCAGUGAUGG			39.4 nM	13.2 nM	
GACAUCCUCACAAUACAUGAGGAUCACCCAUGUGAAGUGGCCUAGGAUAUUCAAGAGUGGGUCACGAAGAAGGAGGCUGCAGGA	33.3 nM	28.3 nM			
ACAUGAGGAUCACCCAUGUACAUUUAUACUGGGAGACUAUCGUAGGAUAUAUGAACAAGCAUUCUAUAGAAGGACGAAAAGAUC	59.4 nM	40.4 nM			
GUAUGGGCUGUAAGGAUAUCUAAGCCGGUUGUGGCAGAGAAGGUACAUGAGGAUCACCCAUGUGGACUUGGGUC	13.9 nM	15.7 nM			
UCGGCACAUGAGGAUCACCCAUGUAAGGAUAUACGAAGCUUGCAGUCGCUGUUAUUUGGUAGAAGGUACCCUCG	14.5 nM	12.5 nM			
UCUCAAAUAAAUAUCAUACAUGAGGAUCACCCAUGUCACCGAUAGGAUAUGCGCGUUUCCCACCUGCAGAAGGAUCAAACUGUA			15.4 nM	13.4 nM	
AUCACUGAGCGAGGAUAUUAUUUCAAAUCAACGACGAUCCUACACAUGAGGAUCACCCAUGUUAGUAAGAAGGCGCGCCAGAUG	62.5 nM	93.5 nM			
CAAGAGUUAGAAGGAUAUACAAGAUGCUGAAAGAAACGUGAACAAAACAUGAGGAUCACCCAUGUGAAGAAGGUCAAAUAGAAA	10.4 nM	9.21 nM			
AUGGUCUCUUAAGGAUAUAGCUAUACAGAGCGCACGUAGGUUAAAUACAUGAGGAUCACCCAUGUCUAGAAGGUAAGUACCGGA			11.6 nM	11.1 nM	
GCCUUAGGGGCAGGAUAUUUCGAGGACCUCAACAUGAGGAUCACCCAUGUACCGCAAUCGUCUCUAAAGAAGGGCCUCUUGCUC			53.9 nM	28.5 nM	
CAGAGCCAAAACAAGGAUAUACAUAACAUUACAUGAGGAUCACCCAUGUUAUAGCUAACCUUGUAGUAGAAGGUGUUUGGCAACAU			7.36 nM	6.39 nM	
AUGAUCGAACAGAAGGCACGGUGACAGUUAAAGUGAGGAUAUGUAGACAUGAGGAUCACCCAUGUUACUAUACACGGGUCUAUC	15.1 nM	45.9 nM			
AUAAACUAACAUGAGGAUCACCCAUGUAUGGAGAAAAUACCUAGAAGGAGGAUAUUUACAACAUCCAAGGAUAUAGGAGCCUCA			68.1 nM	42.4 nM	
CAUAUGUUAGGAUAUAAGUUUAGAUCAUGCGUGUUUAUGGCUUAGAAGGAACAUGAGGAUCACCCAUGUAACAG	21.2 nM	22.3 nM			
GGGGGUUGGACAGGAUAUAGAGGUCUCGUGUGGAGAUGCACAACGACAUGAGGAUCACCCAUGUGCUAGAAGGGUCUGCGAUAG			19.3 nM	16.1 nM	
UCUAUGCUAACAGGAUAUCGCGGCACGAUGCUUCGAGAAGGGUUAACAUGAGGAUCACCCAUGUGUGUCCUACGGAGACCGCGC	9.01 nM	11.8 nM			
AUUUCUUCGGUCAGGAUAUCUAGUGUAACGCGGUCAGAGAAGGGACAUGAGGAUCACCCAUGUGUGACUCUCUG	5.77 nM	5.9 nM			
UCAAUCACACAUGAGGAUCACCCAUGUGAUAAUCAUGACUCAAGAAGGCAUGUGCAACUUGUUAAUGAGGAUAUUGGAGUAAUG	31.9 nM	22.3 nM			

Sequence	apparent Kd [1]	apparent Kd [2]	apparent Kd [3]	apparent Kd [4]	further results
GUGGCAGGUGUCAGCCACAUGAGGAUCACCCAUGUUACUGAUCAGGAUAUUCGUGUGCGUCGCCGGAAGAAGGGAUUUGGACAU	123 nM	64.1 nM			
GAAUGAAUACAAGGAUAUCCCACAUGAGGAUCACCCAUGUAAAUACAAAUGUAAUACGUUGCUAAGGAGAAGGUGUAGAACAAA			113 nM	28.9 nM	
UCCAGACAUGAGGAUCACCCAUGUUGUGAUACCAGAACCGUGGAGUUCCCUUGGCAGCACUAAGAAGUUCCUGGAUCAGCUAGCG					apparent Kd (designed as: ON switch for theophylline, no ligand): 27.6 nM; apparent Kd (ligand present: theophylline, designed as: ON switch for theophylline): 32.8 nM
ACGAAAUCUUAAACUUACGCACAUGAGGAUCACCCAUGUCACUAGGAUAUUAAAACAAAACAAUGUAAGAAGGAGUGAGAAAAG			13.6 nM	11.8 nM	
AAGUAGGAAGGAUAUACAUGAGGAUCACCCAUGUAAGGCAUUUGGCUAUAAUCGUUAAGUAGAAGGUCCUGCCG	8.6 nM	8.2 nM			
ACUACAUGCGAAUACAUGAGGAUCACCCAUGUCCAUAAGACCUAGGAUAUCCAGUAACCCUGCAAGGAGAAGGAGGAGAGCACU			25.4 nM	19.6 nM	
AAACACAACCAGAAGGCCAAAACAUGAGGAUCACCCAUGUAGAUAAGAAGAGUAAGCACUGUCAUGGAGGAUAUGGGUCAAAAC			20.8 nM	7.12 nM	
UACAUGAGGAUCACCCAUGUCAAACCGUUCUAGGACUAGGUAAGAAGGGUCAUCCUACAAUGUUGACAGGAUAUUACGUAGCUG			348 nM	71.3 nM	
AAACAUACGUGAGGAUAUCCCGUUUGAGAGGCUAGUAUCAUCGAAACAUGAGGAUCACCCAUGUCGGAGAAGGCACUACAGGAG			6.63 nM	6.6 nM	
GUUAGCACUUAAGGAUAUUGGAAGCGCGUCGUCCAAGAAGGUAAGUUCUUCGUCGACAUGAGGAUCACCCAUGUCAUGCAUGGC	16.5 nM	11.8 nM			
GUACAUAUAGAGAAGGGUGAGUAUAUCAGCCUCACAGGAUAUCUGAUGAGUGACAUGAGGAUCACCCAUGUGGUUGUCGGUAGG	214 nM	102 nM			
UAGGGUCUGUCGCGACAUGAGGAUCACCCAUGUGCUUAGUCAAGAAGGGCGGACAUGCAAAACCCGCAGGAUAUUGUAUGCACU	254 nM	59.5 nM			
AGAACUUUGGUGGAUACCAGCUUCUGGCCAUCCUUCAAAUACAUGAGGAUCACCCAUGUUAGCCCUUGGCAGCCAACAUAGACUG					apparent Kd (designed as: OFF switch for theophylline, no ligand): 22.4 nM; apparent Kd (ligand present: theophylline, designed as: OFF switch for theophylline): 222 nM
GGUUAACAUGAGGAUCACCCAUGUAAGGAUAUCGGGCUGUCCAGGCGAUAGUACACGUCGAGAAGGUACGCGGU	10.8 nM	12.2 nM			
GUUAAAGAACGAGGAUAUAUUUGGUGAGGAGUACACAUGAGGAUCACCCAUGUCCAUCCUAUUCCAUAGAAGGCGUAGAGUUUU			6.71 nM	6.95 nM	
UGAGACAGAGGAUAUACAAAAGGGAAACGAGCACAGAGGAAACAUGAGGAUCACCCAUGUAGAAGGCUGAACAG	6.99 nM	19 nM			
GCAUGGACAUGAGGAUCACCCAUGUGUCGCCCUGGACCCGUUAGAAGGCCGUUCCAGAGAACAACGGAGGAUAUAAUUACAGCC			35.7 nM	27 nM	
GCAGUUGGUCUCUCACAUGAGGAUCACCCAUGUUCUUAGUUUCAGGAUAUAUGAGCGAAUUGCGGAUAGAAGGGAAACAGUCAC	41.6 nM	49.7 nM			
UCGGGUAAGCAGAAGGCACUAGAUUCUCUUUCAGCGAUAUAACAUGAGGAUCACCCAUGUAGAGGUGAGGAUAUGCAGAAACGC			169 nM	83.9 nM	
CUCAUGAGGAAGAAGGAUUAGGUCAGUGCAGUAAUAGGAUAUUCGUAACACAUGAGGAUCACCCAUGUCUACUCCGGAGCGACA			182 nM	81.1 nM	
AUGGUGGCUUCAGGAUAUCGCAAGUUAAUACGUCCCACAUGAGGAUCACCCAUGUAACGGUGGGUCGAGAAGGGAACCAUCCCG	90.8 nM	63.5 nM			
AUUUGACAUGAGGAUCACCCAUGUGACUUGUCGUGAGGAUAUUAUUGAAAUCUAUGUCAUUAAGAAGGCACAAUUU			32.7 nM	16.5 nM	
UAUCUACUAUGAGGAUAUCGACAAUGGAUGAACAUGAGGAUCACCCAUGUAACUCAUGGUCCCUUCGAGAAGGCAUGCUAUAAC	55 nM	59.5 nM			
CACACCGCAGUGAGGAUAUACCAACUGAACGUUGAGUAGAAGGCACAUGAGGAUCACCCAUGUCACUACUGACA	8.62 nM	35.7 nM			
AGCGCCUUAUCAGGAUAUAUGCGCAUGAAGUAGGUACACAUGAGGAUCACCCAUGUCCGGGGAACAUAGAAGGGAUAGAAGUAG			86.9 nM	48.7 nM	
GCCUAGCUAGGAUAUACCAGAGUGUAUACUUAUGUGGAUCGACAUGAGGAUCACCCAUGUAGAAGGAGCAAGAU	30.8 nM	58 nM			
UUUAGACCUCAACAUGAGGAUCACCCAUGUAAAUCUCUAUCGAGAAGGAAGGAAGGAACCUUGUCUUAGGAUAUCGACAAUUUC			101 nM	71.7 nM	

— the EternaBench riboswitch data
